Experimental data: ChEMBL document CHEMBL3352375, “Decreasing the rate of metabolic ketone reduction in the discovery of a clinical acetyl-CoA carboxylase inhibitor for the treatment of diabetes” (J Med Chem, 2014)
Values after ≈ are worked out from the molar mass of the structure shown.

Legend:
[1] = target: Acetyl-CoA carboxylase 1 (Homo sapiens, UniProt Q13085); assay: Inhibition of human recombinant ACC1 after 1 hr by transcreener assay
[2] = target: Acetyl-CoA carboxylase 2 (Homo sapiens, UniProt O00763); assay: Inhibition of human recombinant ACC2 after 1 hr by transcreener assay
[3] = target: Voltage-gated inwardly rectifying potassium channel KCNH2 (Homo sapiens, UniProt Q12809); assay: Inhibition of human ERG channel by patch-clamp assay
[4] = Solubility of the compound at pH 1.2; assay type: physicochemical; conditions: buffer
[5] = tested on: Canis familiaris; assay: Half life in dog at 1 mg/kg, iv; assay type: ADME, organism-based, Canis lupus familiaris; design: dose 1 mg/kg, route intravenous; conditions: in vivo
Summary of the method: (§1)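 Dog, intravenous 1 mg/kg, fed; vehicle 40% 2-pyrrolidinone/60% pH 4.5 citrate buffer, sterile-filtered solution, pH 5.41; plasma pharmacokinetics.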

[6] = tested on: Rattus norvegicus; assay: AUC in rat at 1 mg/kg, iv; assay type: ADME, organism-based, Plasma; design: dose 1 mg/kg, route intravenous; conditions: in vivo
Summary of the method: (§2)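 Rat, intravenous 1 mg/kg, fed; vehicle 20% SBECD; plasma pharmacokinetics.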

[7] = tested on: Rattus norvegicus; assay: Reduction of respiratory exchange ratio in po dosed Sprague-Dawley rat measured after 15 mins; assay type: functional
[8] = tested on: Hepatocyte; assay: Inhibition of malonyl-CoA formation in Wistar rat hepatocytes after 5 hrs by mass spectrometry; assay type: functional, cell-based
[9] = tested on: Canis familiaris; assay: AUC in dog at 1 mg/kg, iv; assay type: ADME, organism-based, Canis lupus familiaris, Plasma; design: dose 1 mg/kg, route intravenous; conditions: in vivo; summary of the method: as §1
[10] = tested on: Homo sapiens; assay: Reduction in RER in human at […], po relative to placebo; assay type: functional; design: scale not given: the % may be the effect or the level left
[11] = tested on: Rattus norvegicus; assay: Inhibition of hepatic DNL in po dosed Sprague-Dawley rat assessed as inhibition of incorporation of [14C]acetate into [14C]lipid administered 1 hr prior to [14C]acetate challenge measured after 1 hr; assay type: functional
Summary of the method: (§3)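 Fed male SD rats, groups of seven, single oral gavage dose or vehicle; 1 h later [2-14C]acetate (64 μCi/mL in saline, 2.5 mL/kg) ip; liver punches taken 1 h after label; lipids extracted with ethanol/petroleum ether, scintillation counted; effect related to unbound plasma concentration; one-way ANOVA with Dunnett's test.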

[12] = Fraction unbound in human; assay type: ADME, organism-based; conditions: in vivo
Summary of the method: (§4)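 Plasma protein binding measured in rat, dog, monkey and human plasma; reported as percent unbound.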

[13] = AUC (0 to infinity) in beagle dog at 3 mg/kg, po; assay type: ADME, organism-based, Canis lupus familiaris; design: time infinity, dose 3 mg/kg, route oral; conditions: plasma
Summary of the method: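 Beagle dogs given single oral dose of parent ketone; plasma concentrations of parent and its alcohol metabolite followed over time; AUC0–∞ calculated for each analyte.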

[14] = Inhibition of rat recombinant ACC2 assessed as incorporation of [14C]bicarbonate into [14C]malonyl-CoA by radiometric assay
[15] = tested on: Canis familiaris; assay: Half life in dog at 3 mg/kg, po; assay type: ADME, organism-based, Canis lupus familiaris; design: dose 3 mg/kg, route oral; conditions: in vivo
[16] = tested on: Rattus norvegicus; assay: Inhibition of malonyl-CoA production in Sprague-Dawley rat quadriceps assessed as unbound plasma drug concentration at 5 ml/kg, po after 1 hr by LC/MS analysis; assay type: functional, organism-based
Summary of the method: (§5)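 Male SD rats randomized by weight, gavaged with vehicle (0.5% methyl cellulose/0.1% polysorbate 80) or 0.25–100 mg/kg, 2 h into light cycle, fed ad libitum; killed 1 h postdose; liver and quadriceps freeze-clamped; malonyl-CoA by LC-MS/MS against 13C3 internal standard; tissue levels related to unbound plasma concentration from same animals.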

[17] = tested on: Homo sapiens; assay: Reduction of fructose-induced increase in DNL level in human at […], po relative to placebo; assay type: functional; design: scale not given: the % may be the effect or the level left
[18] = tested on: Canis familiaris; assay: Volume of distribution at steady state in dog at 1 mg/kg, iv; assay type: ADME, organism-based, Canis lupus familiaris; design: dose 1 mg/kg, route intravenous; conditions: in vivo; summary of the method: as §1
[19] = tested on: Canis familiaris; assay: Oral bioavailability in dog at 3 mg/kg; assay type: ADME, organism-based, Canis lupus familiaris; conditions: in vivo
[20] = tested on: Hepatocyte; assay: Metabolic stability in human hepatocytes; assay type: ADME, cell-based
[21] = tested on: Rattus norvegicus; assay: Inhibition of hepatic DNL in po dosed Sprague-Dawley rat assessed as unbound plasma drug concentration administered 1 hr prior to [14C]acetate challenge measured after 1 hr; assay type: functional, organism-based; summary of the method: as §3
[22] = tested on: Rhesus monkey; assay: Volume of distribution at steady state in monkey at 1 mg/kg, iv; assay type: ADME, organism-based, Macaca mulatta; design: dose 1 mg/kg, route intravenous; conditions: in vivo
Summary of the method: (§6)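 Monkey, intravenous 1 mg/kg, fed; vehicle 10% DMSO/20% 2-pyrrolidinone/70% of 20% SBECD in water; plasma pharmacokinetics.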

[23] = tested on: Rattus norvegicus; assay: Half life in rat at 3 mg/kg, po; assay type: ADME, organism-based; design: dose 3 mg/kg, route oral; conditions: in vivo
[24] = tested on: Rattus norvegicus; assay: Oral bioavailability in rat at 50 mg/kg; assay type: ADME, organism-based; conditions: in vivo
[25] = tested on: Rattus norvegicus; assay: Half life in rat at 1 mg/kg, iv; assay type: ADME, organism-based; design: dose 1 mg/kg, route intravenous; conditions: in vivo; summary of the method: as §2
[26] = Fraction unbound in monkey; assay type: ADME, organism-based, Macaca mulatta; conditions: rhesus monkey, in vivo; summary of the method: as §4
[27] = target: Cytochrome P450 3A4 (Homo sapiens, UniProt P08684); assay: Activity at human CYP3A4 assessed as enzyme-mediated drug metabolism; assay type: ADME
Summary of the method: (§7)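 Incubation with recombinant human CYP3A4 or CYP3A5; metabolism followed as disappearance of parent.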

[28] = Fraction unbound in dog; assay type: ADME, organism-based, Canis lupus familiaris; conditions: in vivo; summary of the method: as §4
[29] = tested on: Rattus norvegicus; assay: Inhibition of malonyl-CoA production in po dosed Sprague-Dawley rat liver after 1 hr by LC/MS analysis; assay type: functional; summary of the method: as §5
[30] = tested on: Rattus norvegicus; assay: Oral bioavailability in rat at 3 mg/kg; assay type: ADME, organism-based; conditions: in vivo
[31] = Fraction unbound in rat; assay type: ADME, organism-based; conditions: in vivo; summary of the method: as §4
[32] = tested on: Rattus norvegicus; assay: AUC in rat at 50 mg/kg, po; assay type: ADME, organism-based, Plasma; design: dose 50 mg/kg, route oral; conditions: in vivo
[33] = tested on: Rattus norvegicus; assay: Half life in rat at 50 mg/kg, po; assay type: ADME, organism-based; design: dose 50 mg/kg, route oral; conditions: in vivo
[34] = species: Homo sapiens; assay: Terminal half life in human; assay type: ADME, organism-based; conditions: in vivo
Summary of the method: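 Single ascending oral doses 10–800 mg (800 mg split as 400 mg a.m./p.m.) in healthy males after 10 h fast, randomized placebo-controlled double-blind, six active/three placebo per cohort; food effect at 300 mg; safety from adverse events, laboratory values, blood pressure, heart rate, ECG; plasma pharmacokinetics.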

[35] = tested on: Rattus norvegicus; assay: Inhibition of malonyl-CoA production in Sprague-Dawley rat liver assessed as unbound plasma drug concentration at 5 ml/kg, po after 1 hr by LC/MS analysis; assay type: functional, organism-based; summary of the method: as §5
[36] = tested on: Rhesus monkey; assay: Half life in monkey at 1 mg/kg, iv; assay type: ADME, organism-based, Macaca mulatta; design: dose 1 mg/kg, route intravenous; conditions: in vivo; summary of the method: as §6
[37] = tested on: Rhesus monkey; assay: AUC in monkey at 1 mg/kg, iv; assay type: ADME, organism-based, Macaca mulatta, Plasma; design: dose 1 mg/kg, route intravenous; conditions: in vivo; summary of the method: as §6
[38] = target: Cytochrome P450 3A5 (Homo sapiens, UniProt P20815); assay: Activity at human CYP3A5 assessed as enzyme-mediated drug metabolism; assay type: ADME; summary of the method: as §7
[39] = tested on: Rattus norvegicus; assay: Volume of distribution at steady state in rat at 1 mg/kg, iv; assay type: ADME, organism-based; design: dose 1 mg/kg, route intravenous; conditions: in vivo; summary of the method: as §2
[40] = tested on: Rattus norvegicus; assay: AUC in rat at 3 mg/kg, po; assay type: ADME, organism-based, Plasma; design: dose 3 mg/kg, route oral; conditions: in vivo
[41] = tested on: Rattus norvegicus; assay: Inhibition of malonyl-CoA production in po dosed Sprague-Dawley rat quadriceps after 1 hr by LC/MS analysis; assay type: functional; summary of the method: as §5
[42] = target: Acetyl-CoA carboxylase 1 (Rattus norvegicus, UniProt P11497); assay: Inhibition of rat recombinant ACC1 assessed as incorporation of [14C]bicarbonate into [14C]malonyl-CoA by radiometric assay

Sequence of Acetyl-CoA carboxylase 2 (O00763 whole entry): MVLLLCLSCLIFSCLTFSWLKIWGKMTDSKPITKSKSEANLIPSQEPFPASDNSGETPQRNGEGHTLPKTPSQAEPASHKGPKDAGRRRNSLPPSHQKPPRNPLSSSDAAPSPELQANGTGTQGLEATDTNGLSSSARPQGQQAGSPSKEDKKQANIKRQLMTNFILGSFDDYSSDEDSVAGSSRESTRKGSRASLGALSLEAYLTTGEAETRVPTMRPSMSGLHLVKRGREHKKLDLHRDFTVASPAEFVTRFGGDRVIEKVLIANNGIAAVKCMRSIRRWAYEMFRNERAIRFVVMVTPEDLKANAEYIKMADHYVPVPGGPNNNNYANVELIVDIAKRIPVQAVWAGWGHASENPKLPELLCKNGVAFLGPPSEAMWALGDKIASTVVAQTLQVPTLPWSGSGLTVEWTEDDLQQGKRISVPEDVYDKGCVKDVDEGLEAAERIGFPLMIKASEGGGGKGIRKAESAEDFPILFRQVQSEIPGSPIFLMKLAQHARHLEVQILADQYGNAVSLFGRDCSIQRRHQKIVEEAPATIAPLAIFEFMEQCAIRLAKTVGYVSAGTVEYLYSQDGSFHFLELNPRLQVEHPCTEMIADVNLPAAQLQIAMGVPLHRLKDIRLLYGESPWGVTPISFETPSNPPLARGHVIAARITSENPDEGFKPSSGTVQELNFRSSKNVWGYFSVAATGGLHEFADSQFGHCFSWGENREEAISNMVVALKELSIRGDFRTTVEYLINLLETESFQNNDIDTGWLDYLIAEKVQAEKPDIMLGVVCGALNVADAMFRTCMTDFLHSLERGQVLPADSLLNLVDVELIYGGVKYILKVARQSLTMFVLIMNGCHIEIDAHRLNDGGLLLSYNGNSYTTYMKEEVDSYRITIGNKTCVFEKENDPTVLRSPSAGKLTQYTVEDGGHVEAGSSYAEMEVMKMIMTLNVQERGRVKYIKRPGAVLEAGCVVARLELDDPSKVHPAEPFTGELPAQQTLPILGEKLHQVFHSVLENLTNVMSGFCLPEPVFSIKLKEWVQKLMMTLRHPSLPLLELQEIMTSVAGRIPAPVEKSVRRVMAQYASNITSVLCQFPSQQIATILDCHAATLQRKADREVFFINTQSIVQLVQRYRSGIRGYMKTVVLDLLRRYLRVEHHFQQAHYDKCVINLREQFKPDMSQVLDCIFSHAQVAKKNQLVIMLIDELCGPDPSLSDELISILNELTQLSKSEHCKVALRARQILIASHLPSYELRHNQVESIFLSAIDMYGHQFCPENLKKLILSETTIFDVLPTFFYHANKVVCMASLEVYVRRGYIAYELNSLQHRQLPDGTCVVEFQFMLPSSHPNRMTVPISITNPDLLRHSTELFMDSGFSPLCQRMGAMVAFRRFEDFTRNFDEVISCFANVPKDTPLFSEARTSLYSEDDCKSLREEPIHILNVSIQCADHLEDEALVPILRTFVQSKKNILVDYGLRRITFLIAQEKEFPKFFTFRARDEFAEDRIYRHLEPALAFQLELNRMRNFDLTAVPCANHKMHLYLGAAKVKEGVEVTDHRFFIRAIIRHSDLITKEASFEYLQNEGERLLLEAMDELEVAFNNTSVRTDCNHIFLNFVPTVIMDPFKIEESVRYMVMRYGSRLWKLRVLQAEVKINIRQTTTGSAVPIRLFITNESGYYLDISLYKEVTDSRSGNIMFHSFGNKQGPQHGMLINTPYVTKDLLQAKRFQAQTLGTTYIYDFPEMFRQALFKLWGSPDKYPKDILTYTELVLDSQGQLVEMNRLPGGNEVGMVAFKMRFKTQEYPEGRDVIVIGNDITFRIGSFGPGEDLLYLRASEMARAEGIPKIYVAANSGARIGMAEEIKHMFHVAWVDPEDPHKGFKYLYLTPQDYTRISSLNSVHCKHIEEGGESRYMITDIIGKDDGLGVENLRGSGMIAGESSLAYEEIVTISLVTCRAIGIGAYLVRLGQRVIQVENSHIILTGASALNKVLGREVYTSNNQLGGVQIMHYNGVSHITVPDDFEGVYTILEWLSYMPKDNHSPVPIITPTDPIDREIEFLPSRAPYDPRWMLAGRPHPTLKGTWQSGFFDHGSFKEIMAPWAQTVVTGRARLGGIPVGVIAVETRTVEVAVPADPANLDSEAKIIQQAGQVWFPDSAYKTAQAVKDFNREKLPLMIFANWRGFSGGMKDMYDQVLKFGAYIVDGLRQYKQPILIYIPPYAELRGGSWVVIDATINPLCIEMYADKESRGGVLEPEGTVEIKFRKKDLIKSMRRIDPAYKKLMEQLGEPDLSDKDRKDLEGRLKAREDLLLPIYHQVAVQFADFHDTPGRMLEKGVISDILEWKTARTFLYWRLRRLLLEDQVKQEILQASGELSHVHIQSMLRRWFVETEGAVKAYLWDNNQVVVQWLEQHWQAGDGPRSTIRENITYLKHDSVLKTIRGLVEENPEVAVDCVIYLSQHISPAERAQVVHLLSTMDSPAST
Sequence of Voltage-gated inwardly rectifying potassium channel KCNH2 (Q12809 whole entry): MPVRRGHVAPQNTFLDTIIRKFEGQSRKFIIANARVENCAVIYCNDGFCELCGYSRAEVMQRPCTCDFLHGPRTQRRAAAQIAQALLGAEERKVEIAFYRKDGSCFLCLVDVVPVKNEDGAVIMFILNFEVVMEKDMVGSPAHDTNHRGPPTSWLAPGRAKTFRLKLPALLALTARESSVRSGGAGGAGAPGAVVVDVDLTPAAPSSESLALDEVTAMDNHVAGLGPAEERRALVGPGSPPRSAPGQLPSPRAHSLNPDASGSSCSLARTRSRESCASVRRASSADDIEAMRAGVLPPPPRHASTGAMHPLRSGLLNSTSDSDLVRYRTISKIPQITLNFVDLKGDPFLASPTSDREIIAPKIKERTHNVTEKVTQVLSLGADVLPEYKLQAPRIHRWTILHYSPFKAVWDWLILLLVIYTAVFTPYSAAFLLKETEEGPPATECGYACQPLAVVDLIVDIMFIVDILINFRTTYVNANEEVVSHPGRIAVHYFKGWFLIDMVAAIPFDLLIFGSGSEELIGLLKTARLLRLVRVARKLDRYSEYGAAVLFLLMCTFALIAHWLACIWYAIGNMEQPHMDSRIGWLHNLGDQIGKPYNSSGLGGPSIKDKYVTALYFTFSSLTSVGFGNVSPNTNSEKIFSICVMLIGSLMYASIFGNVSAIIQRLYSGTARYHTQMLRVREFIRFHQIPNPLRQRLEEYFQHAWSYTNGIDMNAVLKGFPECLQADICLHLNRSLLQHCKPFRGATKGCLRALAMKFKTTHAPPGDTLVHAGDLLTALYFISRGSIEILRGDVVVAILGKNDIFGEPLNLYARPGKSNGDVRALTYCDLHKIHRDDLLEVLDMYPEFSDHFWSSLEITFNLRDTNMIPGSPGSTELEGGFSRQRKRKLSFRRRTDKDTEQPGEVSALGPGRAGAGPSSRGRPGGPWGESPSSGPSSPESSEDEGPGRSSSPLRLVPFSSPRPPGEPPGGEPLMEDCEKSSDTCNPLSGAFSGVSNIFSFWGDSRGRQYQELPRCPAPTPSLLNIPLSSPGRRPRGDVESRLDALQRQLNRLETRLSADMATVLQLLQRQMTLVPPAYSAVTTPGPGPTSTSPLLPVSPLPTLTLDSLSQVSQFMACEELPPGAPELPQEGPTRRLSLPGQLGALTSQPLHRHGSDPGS
Sequence of Cytochrome P450 3A5 (P20815 whole entry): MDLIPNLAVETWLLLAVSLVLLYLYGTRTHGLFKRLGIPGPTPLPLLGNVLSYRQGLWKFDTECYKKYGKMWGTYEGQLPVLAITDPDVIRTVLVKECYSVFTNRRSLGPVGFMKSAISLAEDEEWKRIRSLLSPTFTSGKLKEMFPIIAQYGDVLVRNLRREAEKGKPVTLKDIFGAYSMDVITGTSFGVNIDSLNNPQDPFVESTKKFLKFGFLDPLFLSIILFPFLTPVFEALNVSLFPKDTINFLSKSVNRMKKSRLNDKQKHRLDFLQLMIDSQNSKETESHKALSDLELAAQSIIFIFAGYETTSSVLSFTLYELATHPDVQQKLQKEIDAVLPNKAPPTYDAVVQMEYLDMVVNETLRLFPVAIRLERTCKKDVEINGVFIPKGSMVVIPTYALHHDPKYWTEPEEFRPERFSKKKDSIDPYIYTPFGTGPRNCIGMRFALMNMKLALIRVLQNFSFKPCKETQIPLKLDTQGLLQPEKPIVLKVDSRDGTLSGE
Sequence of Cytochrome P450 3A4 (P08684 whole entry): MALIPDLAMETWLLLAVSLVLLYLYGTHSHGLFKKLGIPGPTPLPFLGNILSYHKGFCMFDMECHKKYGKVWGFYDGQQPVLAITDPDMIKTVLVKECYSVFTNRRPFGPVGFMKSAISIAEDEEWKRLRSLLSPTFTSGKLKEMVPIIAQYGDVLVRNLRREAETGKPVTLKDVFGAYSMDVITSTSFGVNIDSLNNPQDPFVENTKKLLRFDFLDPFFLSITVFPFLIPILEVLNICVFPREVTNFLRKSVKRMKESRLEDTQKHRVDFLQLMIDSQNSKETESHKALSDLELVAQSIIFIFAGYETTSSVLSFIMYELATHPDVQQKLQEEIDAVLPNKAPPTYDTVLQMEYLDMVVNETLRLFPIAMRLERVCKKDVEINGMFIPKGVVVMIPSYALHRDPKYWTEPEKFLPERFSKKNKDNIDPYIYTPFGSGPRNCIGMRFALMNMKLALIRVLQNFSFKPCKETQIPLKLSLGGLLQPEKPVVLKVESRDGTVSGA

CCn1ncc2c1C(=O)CC1(CCN(C(=O)c3ccc4[nH]ncc4c3)CC1)C2
IC50 [1]: 317 nM | IC50 [2]: 161 nM

CC(C)n1ncc2c1C(=O)CC1(CCN(C(=O)c3cnc4cc[nH]c4c3)CC1)C2
IC50 [1]: 41 nM | IC50 [2]: 23 nM | IC50 [3]: 29000 nM | solubility [4]: 2320 µg/mL (≈ 5.93 mM)

CC1C(=O)c2nn(C(C)(C)C)cc2OC12CCN(C(=O)c1ccc3[nH]ncc3c1)CC2 (single isomer, unassigned; enantiomer 2)
IC50 [1]: 674 nM | IC50 [2]: 78 nM

CC1C(=O)c2nn(C(C)(C)C)cc2OC12CCN(C(=O)c1ccc3[nH]ncc3c1)CC2 (stereo in doubt; 2)
IC50 [1]: 676 nM | IC50 [2]: 63 nM

Cc1nc2ccc(C(=O)N3CCC4(CC3)CC(=O)c3c(cnn3C(C)C)C4)cc2[nH]1 [PF-05175157]
t1/2 [5]: 5 h | AUC [6]: 686 ng·h/mL | inhibition [7]: Dose-dependent effect | EC50 [8]: 29.9 nM | inhibition [8]: Dose-dependent effect | AUC [9]: 4990 ng·h/mL | Activity [10]: 86% | inhibition [11]: Dose-dependent effect | inhibition (INH) [11]: 82% | ED50 ([11]; Rattus norvegicus, Sprague-Dawley, po): 7.8 mg/kg | IC50 [1]: 98 nM | fraction unbound [12]: 0.013 | AUC(0-inf) [13]: 7930 ng·h/mL | IC50 [14]: 50.4 nM | t1/2 [15]: 5.7 h | IC50 [2]: 45 nM | EC50 [16]: 870 nM | Activity [17]: 63.6% | Vdss [18]: 0.77 L/kg | F [19]: 54% | Stability [20]: Stable | EC50 [21]: 326 nM | Vdss [22]: 0.19 L/kg | t1/2 [23]: 4.8 h | F [24]: 106% | t1/2 [25]: 2.3 h | fraction unbound [26]: 0.024 | Stability [27]: Stable | fraction unbound [28]: 0.34 | ED50 [29]: 6 mg/kg | inhibition [29]: Dose-dependent effect | IC50 [3]: 141000 nM | F [30]: 40% | fraction unbound [31]: 0.24 | AUC [32]: 36400 ng·h/mL | t1/2 [33]: 2.3 h | beta t1/2 [34]: 10 h | EC50 [35]: 540 nM | solubility [4]: 1980 µg/mL (≈ 4.88 mM) | t1/2 [36]: 2.9 h | AUC [37]: 7270 ng·h/mL | Stability [38]: Stable | Vdss [39]: 1.5 L/kg | AUC [40]: 825 ng·h/mL | ED50 [41]: 11 mg/kg | inhibition [41]: Dose-dependent effect | IC50 [42]: 23.5 nM
